Data from ChEMBL document CHEMBL1141184, “Synthesis and biological study of a new series of 4'-demethylepipodophyllotoxin derivatives” (J Med Chem, 2005).
pIC50: −log10 of the molar value.

Legend:
[1] = target: DNA topoisomerase 2-alpha (Homo sapiens) (UniProt P11388); test: Inhibition of human DNA topoisomerase II alpha as percent linear DNA after treatment with 20 uM
L1210 [2] = test: Inhibition of L1210 cell proliferation in cytotoxic assay; format: functional, cell-based; conditions: Mus musculus
Method in brief: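 Murine L1210 leukaemia cells (nonadherent, exponential growth) in RPMI 1640 with 10% FCS, 2 mM glutamine, 10 mM HEPES pH 7.4; 48 h exposure to serial dilutions (compounds from 5 mM DMSO stock diluted in water). MTT added for 4 h at 37 °C, formazan dissolved in DMSO, OD 540 nm; IC50 by linear regression on linear part of dose–response; triplicate.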

L1210 [3] = test: Percentage of L1210 cells in the G2M phase after treatment with compound at 1 uM concentration expressed as cell cycle effect; format: functional, Mus musculus
Method in brief: (§1)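 L1210 cells at 2.5×10^5 cells/mL exposed 21 h to the compound; fixed in 70% ethanol, stained 30 min at 20 °C in D-PBS with 100 µg/mL RNase A and 25 µg/mL propidium iodide; 10^4 cells per sample by flow cytometry; value is % of cells in G2M.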

L1210 [4] = test: Percentage of L1210 cells in the G2M phase after treatment with compound at 25 uM concentration expressed as cell cycle effect; format: functional, Mus musculus
Method in brief: as §1

L1210 [5] = test: Percentage of L1210 cells in the G2M phase after treatment with compound at 10 uM concentration expressed as cell cycle effect; format: functional, Mus musculus
Method in brief: as §1

L1210 [6] = test: Percentage of L1210 cells in the G2M phase after treatment with compound at 2.5 uM concentration expressed as cell cycle effect; format: functional, Mus musculus
Method in brief: as §1

L1210 [7] = test: Percentage of L1210 cells in the G2M phase after treatment with compound at 0.1 uM concentration expressed as cell cycle effect; format: functional, Mus musculus
Method in brief: as §1

A549 = test: Maximum tolerated dose after treatment on days 14, 21, and 28 against human A549 non-small-cell lung carcinoma
Mus musculus [8] = species on record: Mus musculus; test: Percent median survival time to that of control in mice on days 14,21 and 28; format: functional
Method in brief: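 BALB/c nude mice given 10^6 A549 cells orthotopically into left pleural space under anaesthesia; iv treatment on days 14, 21 and 28 after implantation. MTD = dose without toxic death and/or >20% weight loss; T/C (%) = median survival time treated/control ×100.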

Mus musculus [9] = species on record: Mus musculus; test: Percent median survival time to that of control in mice on day 1; format: functional
Method in brief: (§2)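 B6D2F1 mice inoculated ip with 10^6 P388 cells (day 0), single iv dose on day 1. MTD = highest dose without toxic death and/or >20% weight loss. T/C (%) = median survival time treated/control ×100.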

P388 = test: Maximum tolerated dose value on day 1 against mouse P388 leukemia cells; format: functional
Method in brief: as §2

Sequence of DNA topoisomerase 2-alpha (Homo sapiens) (P11388 whole entry): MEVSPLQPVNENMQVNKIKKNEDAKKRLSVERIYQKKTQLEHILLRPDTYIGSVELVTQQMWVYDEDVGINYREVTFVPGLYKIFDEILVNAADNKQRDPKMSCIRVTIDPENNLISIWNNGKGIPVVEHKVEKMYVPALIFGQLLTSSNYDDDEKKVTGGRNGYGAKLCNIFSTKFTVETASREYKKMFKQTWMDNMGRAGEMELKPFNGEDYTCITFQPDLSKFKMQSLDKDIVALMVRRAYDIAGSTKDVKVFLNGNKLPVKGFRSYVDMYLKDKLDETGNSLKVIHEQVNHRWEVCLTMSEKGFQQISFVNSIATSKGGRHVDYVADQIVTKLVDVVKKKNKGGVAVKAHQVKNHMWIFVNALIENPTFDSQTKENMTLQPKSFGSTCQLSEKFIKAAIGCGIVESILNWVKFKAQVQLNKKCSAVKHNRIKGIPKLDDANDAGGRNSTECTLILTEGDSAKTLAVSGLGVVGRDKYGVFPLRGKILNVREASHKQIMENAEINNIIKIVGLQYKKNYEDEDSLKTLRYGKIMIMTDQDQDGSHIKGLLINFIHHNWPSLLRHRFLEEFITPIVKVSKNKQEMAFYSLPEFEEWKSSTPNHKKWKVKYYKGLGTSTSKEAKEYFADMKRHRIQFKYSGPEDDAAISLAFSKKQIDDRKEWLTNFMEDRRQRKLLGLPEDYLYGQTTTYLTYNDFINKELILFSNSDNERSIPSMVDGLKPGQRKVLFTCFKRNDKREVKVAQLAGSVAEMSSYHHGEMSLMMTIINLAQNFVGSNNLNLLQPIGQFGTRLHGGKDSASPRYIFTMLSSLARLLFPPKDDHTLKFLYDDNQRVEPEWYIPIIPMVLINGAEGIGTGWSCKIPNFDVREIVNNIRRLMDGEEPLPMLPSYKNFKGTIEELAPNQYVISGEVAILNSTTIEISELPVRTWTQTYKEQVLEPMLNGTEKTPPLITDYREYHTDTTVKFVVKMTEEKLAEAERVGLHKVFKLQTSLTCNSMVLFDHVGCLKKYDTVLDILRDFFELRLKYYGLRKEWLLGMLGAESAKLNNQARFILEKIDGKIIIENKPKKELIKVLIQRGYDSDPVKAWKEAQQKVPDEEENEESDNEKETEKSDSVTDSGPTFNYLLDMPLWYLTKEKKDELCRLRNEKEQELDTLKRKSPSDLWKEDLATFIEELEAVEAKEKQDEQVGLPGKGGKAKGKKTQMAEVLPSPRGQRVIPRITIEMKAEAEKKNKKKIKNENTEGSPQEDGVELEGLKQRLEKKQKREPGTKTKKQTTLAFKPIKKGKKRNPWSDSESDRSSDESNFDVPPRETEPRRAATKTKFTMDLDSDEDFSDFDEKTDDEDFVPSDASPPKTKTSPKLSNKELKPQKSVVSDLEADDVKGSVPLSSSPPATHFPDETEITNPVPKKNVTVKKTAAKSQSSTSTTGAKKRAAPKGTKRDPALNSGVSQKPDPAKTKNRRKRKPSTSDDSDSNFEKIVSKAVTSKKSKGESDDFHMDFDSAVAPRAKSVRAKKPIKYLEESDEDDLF

Row | SMILES | percent linear DNA [1] | pIC50 (L1210 [2]) | also measured
1 | COc1cc([C@@H]2c3cc4c(cc3[C@@H](OC(=O)N(C)CCCN(C)C)[C@H]3C(=O)OC[C@H]23)OCO4)cc(OC)c1O | 0% | 4.68 | 
2 | COc1cc([C@@H]2c3cc4c(cc3[C@@H](OC(=O)NCCCN(C)C)C3COC(=O)[C@@H]32)OCO4)cc(OC)c1O (stereo not given in full) | 58% | 6.47 | Activity (L1210 [3]): 72%
3 | COc1cc([C@@H]2c3cc4c(cc3[C@@H](OC(=O)N(C)CCN(C)C)[C@H]3C(=O)OC[C@H]23)OCO4)cc(OC)c1O | 0% | 5.28 | Activity (L1210 [4]): 77%
4 | COc1cc([C@@H]2c3cc4c(cc3[C@@H](OCNCCN(C)C)C3COC(=O)[C@@H]32)OCO4)cc(OC)c1O (stereo not given in full) |  | 4.55 | 
5 | COc1cc([C@@H]2c3cc4c(cc3[C@@H](OC(=O)NCCCN(C)C)[C@H]3C(=O)OC[C@H]23)OCO4)cc(OC)c1O | 0% | 5.85 | Activity (L1210 [5]): 65%
6 | COc1cc([C@@H]2c3cc4c(cc3[C@@H](CCN(C)CCN(C)C)C3COC(=O)[C@@H]32)OCO4)cc(OC)c1O (stereo not given in full) | 57% | 6.22 | Activity (L1210 [6]): 75%
7 | COc1cc([C@@H]2c3cc4c(cc3[C@@H](OC(=O)NCCCN)C3COC(=O)[C@@H]32)OCO4)cc(OC)c1O (stereo not given in full) | 38% | 5.89 | 
8 | COc1cc([C@@H]2c3cc4c(cc3[C@@H](OC(=O)NCCN(C)C)C3COC(=O)[C@@H]32)OCO4)cc(OC)c1O (stereo not given in full) | 56% | 7.42 | Activity (L1210 [7]): 67%; MTD (A549): 6.25 mg/kg; T/C (Mus musculus [8]): 151%; T/C (Mus musculus [9]): 192%; MTD (P388): 6.25 mg/kg
9 | COc1cc([C@@H]2c3cc4c(cc3[C@@H](OC(=O)NCCCN)[C@H]3C(=O)OC[C@H]23)OCO4)cc(OC)c1O | 0% | 5.37 | 
10 | COc1cc([C@@H]2c3cc4c(cc3[C@@H](OC(=O)N(C)CCCN(C)C)C3COC(=O)[C@@H]32)OCO4)cc(OC)c1O (stereo not given in full) | 17% | 6.02 | 
11 | COc1cc([C@@H]2c3cc4c(cc3[C@@H](OC(=O)N(C)CCN(C)C)C3COC(=O)[C@@H]32)OCO4)cc(OC)c1O (stereo not given in full) | 27% | 5.77 | MTD (A549): 25 mg/kg; T/C (Mus musculus [8]): 102%; T/C (Mus musculus [9]): 182%; Activity (L1210 [6]): 77%; MTD (P388): 50 mg/kg
12 | COc1cc([C@@H]2c3cc4c(cc3[C@@H](O[C@@H]3O[C@@H]5CO[C@@H](C)O[C@H]5[C@H](O)[C@H]3O)[C@H]3COC(=O)[C@H]23)OCO4)cc(OC)c1O [ETOPOSIDE] | 50% |  | MTD (A549): 70 mg/kg; T/C (Mus musculus [8]): 131%; T/C (Mus musculus [9]): 233%; Activity (L1210 [6]): 76%; MTD (P388): 100 mg/kg
13 | COc1cc([C@@H]2c3cc4c(cc3[C@@H](OC(=O)N(C)CCCN)C3COC(=O)[C@@H]32)OCO4)cc(OC)c1O (stereo not given in full) | 8% | 6.62 | 
14 | COc1cc([C@@H]2c3cc4c(cc3[C@@H](OC(=O)NCCN(C)C)[C@H]3C(=O)OC[C@H]23)OCO4)cc(OC)c1O | 64% | 7.06 | MTD (A549): 6.25 mg/kg; T/C (Mus musculus [8]): 152%; Activity (L1210 [3]): 83%; T/C (Mus musculus [9]): 214%; MTD (P388): 12.5 mg/kg
